Screens from PubChem.
A selection: hits, their analogues and other compounds. The true share with any hit is near 2.9%.
SENP8 block-1 – blocks human SENP8 cleavage of Nedd8 substrate; inhibition, % at 20 µM; hit rate 0.64% among 360,000; recombinant SENP8, Nedd8 substrate fluorescence; Q96LD8; AID 602440; in the data active = inhibition mostly above about 40%, no sharp cut-off; inactive = mostly below about 27%
SENP7 inh – SENP7 protease inhibition; Q9BQF6; recombinant SENP7, Z-RLRGG-aminoluciferin luminescence, 40 min; inhibition, % at 5 µM; hit rate 1.5% among 330,000;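 active = inhibition above about 50% at the single test dose, limit read from the data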
SENP8 block-2 – inhibitors of human SENP8 protease | Q96LD8 | purified SENP8, Z-RLRGG-aminoluciferin cleavage, luminescence | inhibition, % at 10 µM | hit rate 1.2% among 330,000; in the data active = inhibition above about 50%
SENP6 block – SENP6 protease inhibition. Q9GZR1. hit rate 1.8% among 330,000. Recombinant SENP6 catalytic domain, aminoluciferin luminescence. inhibition, % at 10 µM;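 active = inhibition above about 50% at the single tested dose, limit read from the data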
SENP1 FRET inh – SENP1 (human) catalytic domain inhibition | inhibition, % at 10 µM | hit rate 0.21% among 360,000 | Q9P0U3 | recombinant SENP1 catalytic domain, CyPet-SUMO1-YPet FRET cleavage | AID 624204;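 active = inhibition at least 30% at 10 µM, raw YFP signal under a set limit, fluorescence ratio 0.5 to 1.5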
Target sequence (Q9P0U3 419-644 limits assumed): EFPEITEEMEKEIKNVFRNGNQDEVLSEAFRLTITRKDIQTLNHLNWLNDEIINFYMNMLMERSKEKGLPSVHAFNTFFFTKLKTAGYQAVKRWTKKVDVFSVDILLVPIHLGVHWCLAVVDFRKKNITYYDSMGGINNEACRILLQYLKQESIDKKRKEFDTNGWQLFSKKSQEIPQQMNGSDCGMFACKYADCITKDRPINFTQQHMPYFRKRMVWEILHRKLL
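Test system: human SENP1 catalytic domain; medium: Tris pH 8 buffer plus EDTA, NaCl, BME, BSA, NP40, catalase; incubation: 50 min reaction at room temperature; technique: FRET, CFP and YFP emission; controls: no-enzyme low control and enzyme-plus-DMSO high control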
HSP90 refold inh – inhibitors of HSP90 luciferase refolding in rabbit reticulocyte lysate. AID 1789. hit rate 0.91% among 290,000. luciferase refolding luminescence, 3 h. inhibition, % at 5.6 µM;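 active = inhibition above the screen-wide mean plus 3 SD, computed separately per campaign, cut at about 16% in these data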;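 note: inhibitors lower the luminescence because luciferase stays unfolded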
SENP8 conf – confirmation of human SENP8 protease inhibitors; shares compounds with SENP7 inh; Recombinant SENP8, Z-RLRGG-aminoluciferin luminescence, 60 min; inhibition, % at 12.5 µM; hit rate 40% among 6,200; AID 488912;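 active = mean inhibition across replicates above about 50%, limit read from the data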
SENP6 confirm – human SENP6 inhibition, confirmed; recombinant SENP6, Z-RLRGG-aminoluciferin luminescence; hit rate 58% among 6,200; inhibition, % at 12.5 µM; shares compounds with SENP7 inh
SENP7 confirm – human SENP7 inhibition, confirmed; shares compounds with SENP7 inh; recombinant SENP7, Z-RLRGG-aminoluciferin luminescence, 40 min; inhibition, % at 12.5 µM; hit rate 69% among 6,200; AID 488917
Casp3 select – caspase-3 inhibition (SENP selectivity assay) | inhibition, % at 12.5 µM | purified caspase-3, Z-DEVD-aminoluciferin luminescence, 60 min | AID 488918 | hit rate 60% among 6,200 | shares compounds with SENP7 inh;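 active = mean inhibition above about 50%, limit read from the data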
Target sequence (P42574 28-227 limits assumed): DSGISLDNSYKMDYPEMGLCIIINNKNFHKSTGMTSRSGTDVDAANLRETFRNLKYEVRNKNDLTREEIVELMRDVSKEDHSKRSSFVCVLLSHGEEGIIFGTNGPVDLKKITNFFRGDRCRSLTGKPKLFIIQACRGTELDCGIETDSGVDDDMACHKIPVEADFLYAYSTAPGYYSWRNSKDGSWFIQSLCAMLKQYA
SENP luc ctr – luminescence interference (SENP counter-screen) | shares compounds with SENP7 inh | Pre-incubated SENP8/Z-RLRGG-aminoluciferin, luciferase luminescence interference | inhibition, % at 12.5 µM | hit rate 39% among 6,200 | AID 488919;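 active = mean inhibition above about 50% when retested at one dose, limit read from the data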
Of the large screens only hits and unclear results are named; the others gave an inactive call (follow-up assays come after a bar, where shown).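 Rule for the calls, unless noted: active = mean inhibition above about 50% in the one-dose retest (limit read from the data); inactive = the rest.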

Nc1ccc(-c2nc3ccc([N+](=O)[O-])cc3[nH]2)cc1	SENP6 block 50.5, SENP1 FRET inh 49.3 | SENP8 conf inactive | SENP6 confirm inactive | SENP7 confirm 73.4 | Casp3 select inactive | SENP luc ctr inactive
COc1ccc(C(=O)N=c2nc3ccccn3s2)cc1	SENP7 inh 98, SENP8 block-2 90, SENP6 block 95 | SENP8 conf 88 | SENP6 confirm 91 | SENP7 confirm 96 | Casp3 select 82 | SENP luc ctr inactive
Cc1ccc(C(=O)Nc2ccc3c(c2)CCC3)o1	SENP7 inh 80, SENP8 block-2 68, SENP6 block 82 | SENP8 conf 72 | SENP6 confirm 68 | SENP7 confirm 92 | Casp3 select 82 | SENP luc ctr 78
CC1=NN(C(N)=S)C(=O)C1N=Nc1cccc(Cl)c1C (centres undefined)	SENP7 inh 59, SENP8 block-2 85, SENP6 block 94 | SENP8 conf 95 | SENP6 confirm 94 | SENP7 confirm 100 | Casp3 select 88 | SENP luc ctr 83
CCOc1ccccc1NC(=O)COC(=O)c1c(CC)noc1C	none (no result: HSP90 refold inh)
COc1ccc2[nH]cc(CCNC(=O)Cn3cc(C)c(=O)[nH]c3=O)c2c1	none (no result: SENP7 inh, SENP8 block-2, SENP6 block, HSP90 refold inh)
CC1=NN(c2ccccc2)C(=O)C1C(=O)c1ccccc1 (centres undefined)	none
O=C1CCOc2cc(OCc3ccccc3)ccc21	SENP7 inh 95, SENP8 block-2 88, SENP6 block 94 | SENP8 conf 94 | SENP6 confirm 94 | SENP7 confirm 101 | Casp3 select 94 | SENP luc ctr 93
COc1cc(C(=O)N2CCN(c3cccc(C(F)(F)F)c3)CC2)ccc1OCC(=O)N1CCOCC1	none (no result: SENP7 inh, SENP8 block-2, SENP6 block, HSP90 refold inh)
CCOC(=O)c1ccc(-c2ccc3c(c2)CCC3)nc1C	SENP7 inh 70.4, SENP8 block-2 52.5, SENP6 block 60.3 | SENP8 conf 57.2 | SENP6 confirm 57.3 | SENP7 confirm 80.4 | Casp3 select inactive | SENP luc ctr inactive
O=C(Nc1ccccc1)Nc1ccc2ncoc2c1	SENP7 inh 62 | SENP8 conf 58 | SENP6 confirm 53 | SENP7 confirm 82 | Casp3 select 67 | SENP luc ctr 58
Cc1cccc(C)c1NC(=O)CN(C)C(=O)c1ccccc1C(=O)N(C)Cc1ccccc1	none
O=C(O)COc1ccc(/C=C/c2nc(-c3ccccc3O)n[nH]2)cc1	SENP7 inh 69, SENP8 block-2 67, SENP6 block 87 | SENP8 conf 84 | SENP6 confirm 82 | SENP7 confirm 96 | Casp3 select 71 | SENP luc ctr 83
Oc1ccccc1-c1cc(-c2ccccc2)no1	SENP7 inh 95.6, SENP8 block-2 85.9, SENP6 block 84.2 | SENP8 conf 87.1 | SENP6 confirm 88.0 | SENP7 confirm 101.2 | Casp3 select 83.9 | SENP luc ctr 64.5
O=C(Nc1ccc2c(c1)CCC2)c1ccc(Br)o1	SENP7 inh 89, SENP8 block-2 79, SENP6 block 90 | SENP8 conf 88 | SENP6 confirm 87 | SENP7 confirm 99 | Casp3 select 86 | SENP luc ctr 87
CCOC(=O)C(/C(N)=N/C(=O)Nc1ccccc1)=C(\C)O	SENP6 block 64 | SENP8 conf inactive | SENP6 confirm 57 | SENP7 confirm 88 | Casp3 select 80 | SENP luc ctr inactive
CN(Cc1ccc(F)cc1)C(=O)CN1CCN(S(=O)(=O)c2ccc3c(c2)OCCCO3)CC1	none (no result: SENP7 inh, SENP8 block-2, SENP6 block, HSP90 refold inh)
CC(=O)c1sc(Nc2nc3cc4c(cc3s2)OCO4)nc1C	none (no result: SENP7 inh, SENP8 block-2, SENP6 block)
